# Tests used:
# [1] = tested on: dopamine D2/D3 receptors; assay: Multiple-injection; type: in vivo, rhesus monkey (Macaca mulatta)
# [2] = Multiple-injection; type: in vivo, rhesus monkey (Macaca mulatta)
# In short: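 Three labeled/unlabeled radioligand injections were given i.v. in 0.9% NaCl within a session under 3 hours, with no decay correction. The model used K1, k2, fNDkon, koff and Bmax shared across injections, with molar arterial parent plasma as input and a blood-volume term. Levenberg–Marquardt fitting was run per ROI and across regions. Cerebellum was fitted as 1CM [K1,k2] or 2CM [K1,k2,Bmax] with fNDkon and koff fixed from other regions.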
# [3] = baboon, MI experiments; ref Delforge et al, 1999; cited from earlier work
# [4] = averaged across all brain regions
"K1, mean [2, 4] [mL/cm^3/min]","k2, tissue-to-plasma efflux constant, mean [2, 4] [min⁻¹]",ND distribution volume (VND = K1/k2) ([2]; from mean K1 and k2) [mL/cm^3],SMILES,"Estimated maximum receptor occupancy, injection 1 ([1]; experiment M1a, m1 2.0 nmol) [%]","Estimated maximum receptor occupancy, injection 2 ([1]; experiment M1a, m2 13.1 nmol) [%]","Estimated maximum receptor occupancy, injection 3 ([1]; experiment M1a, m3 100 nmol) [%]","Estimated maximum receptor occupancy, injection 1 ([1]; experiment M2a, m1 0.7 nmol) [%]","Estimated maximum receptor occupancy, injection 2 ([1]; experiment M2a, m2 10.6 nmol) [%]",VND [3] [mL/cm^3]
0.48 ± 0.15,0.54 ± 0.10,0.9,"C=CCN1CCC[C@H]1CNC(=O)c1cc(CCCF)cc(OC)c1OC [^18F-fallypride, (S)-N-[(1-allyl-2-pyrrolidinyl)methyl]-5 (3-[18F]fluoropropyl) 2,3-dimethoxybenzamide]",13,64,98,12,77,–
–,–,–,CCN1CCCC1CNC(=O)c1cc([76Br])cc(OC)c1OC (stereo not drawn) [^76Br-FLB457],–,–,–,–,–,0.35

# Reference: publication PMC2897717 (Journal of cerebral blood flow and metabolism : official …, 2009)
